Laboratory results from ChEMBL document CHEMBL1150675, “Chemical constituents of Calophyllum brasiliense. 2. Structure of three new coumarins and cancer chemopreventive activity of 4-substituted coumarins” (J Nat Prod, 2003).

Key:
Raji [1] = assay: Inhibition of TPA-induced EBV-early antigen activation in human Raji cells assessed as early antigen activation at 32 nmol after 48 hrs relative to control; assay type: cell-based; set-up: scale not given: the % may be the effect or the level left; details: human gammaherpesvirus 4
In short: (§1)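 Raji cells at 10^6 cells/mL are harvested and induced in RPMI 1640/10% FCS with 4 mM n-butyric acid and 32 pmol TPA (20 ng/mL). Compound is added in DMSO at 32, 16, 3.2 or 0.32 nmol (mol ratio to TPA). After 48 h at 37 °C, EA-positive cells are counted blind (≥500 cells) as % versus TPA-only control ± SD. IC50 is the mol ratio to TPA giving 50% inhibition.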

[2] = Cytotoxicity against human Raji cells assessed as cell viability at 0.32 nmol after 48 hrs by trypan blue staining; assay type: cell-based; details: read-out: Activity
In short: (§2)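 Raji cells grown to 106 cells/mL, pelleted and resuspended in RPMI 1640 with 10% FCS plus 4 mM n-butyric acid and 32 pmol TPA (20 ng/mL in DMSO), with test compound in DMSO (32, 16, 3.2 or 0.32 nmol; 1000–10 mol ratio/TPA). Viability counted after 48 h at 37 °C by hemocytometer with Trypan Blue; at least 60% survival required.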

Raji [3] = assay: Inhibition of TPA-induced EBV-early antigen activation in human Raji cells assessed as early antigen activation at 0.32 nmol after 48 hrs relative to control; assay type: cell-based; set-up: scale not given: the % may be the effect or the level left; details: human gammaherpesvirus 4; in short: as §1
[4] = Cytotoxicity against human Raji cells assessed as cell viability at 3.2 nmol after 48 hrs by trypan blue staining; assay type: cell-based; details: read-out: Activity; in short: as §2
[5] = Cytotoxicity against human Raji cells assessed as cell viability at 16 nmol after 48 hrs by trypan blue staining; assay type: cell-based; details: read-out: Activity; in short: as §2
[6] = Cytotoxicity against human Raji cells assessed as cell viability at 32 nmol after 48 hrs by trypan blue staining; assay type: cell-based; details: read-out: Activity; in short: as §2
[7] = Inhibition of TPA-induced EBV-early antigen activation in human Raji cells assessed as early antigen activation after 48 hrs relative to control; assay type: cell-based, human gammaherpesvirus 4; in short: as §1
Raji [8] = assay: Inhibition of TPA-induced EBV-early antigen activation in human Raji cells assessed as early antigen activation at 16 nmol after 48 hrs relative to control; assay type: cell-based; set-up: scale not given: the % may be the effect or the level left; details: human gammaherpesvirus 4; in short: as §1
Raji [9] = assay: Inhibition of TPA-induced EBV-early antigen activation in human Raji cells assessed as early antigen activation at 3.2 nmol after 48 hrs relative to control; assay type: cell-based; set-up: scale not given: the % may be the effect or the level left; details: human gammaherpesvirus 4; in short: as §1

In the case of CCCc1cc(=O)oc2c(C(=O)C(C)CC)c(O)c(CC=C(C)C)c(O)c12 (stereo not given), the Activity (Raji [1]) is reported as 0%, the viability at 48 h, 0.32 nmol [2] is reported as > 80% and the Activity (Raji [3]) is reported as 84.2%. For the same molecule, the viability at 48 h, 3.2 nmol [4] was > 80%, the viability at 48 h, 16 nmol [5] was > 80% and the viability at 48 h, 32 nmol [6] was 60%. For the same molecule, the IC50 [7] was 170 molar ratio, the Activity (Raji [8]) was 13.7% and the Activity (Raji [9]) was 50.6%.
For C/C=C(\C)C(=O)c1c(OC)c2c(c3c(CCC)cc(=O)oc13)OC(C)(C)C=C2, the Activity (Raji [1]) was 0%, the viability at 48 h, 0.32 nmol [2] was > 80% and the Activity (Raji [3]) was 90.8%. The viability at 48 h, 3.2 nmol [4] was > 80%, the viability at 48 h, 16 nmol [5] was > 80% and the viability at 48 h, 32 nmol [6] was 60%. It also gave an IC50 [7] of 268 molar ratio, an Activity (Raji [8]) of 19.5% and an Activity (Raji [9]) of 62.5%.
Work on CC1=C(/C=C/C(C)=C/C=C/C(C)=C/C=C/C=C(C)/C=C/C=C(C)/C=C/C2=C(C)CCCC2(C)C)C(C)(C)CCC1 [BETA CAROTENE] yielded an Activity (Raji [1]) of 9.1%, an Activity (Raji [3]) of 100% and an IC50 [7] of 400 molar ratio.
With CCCc1cc(=O)oc2c(C(=O)c3ccccc3)c(O)c3c(c12)OC(C)(C)C=C3 [BRASIMARIN A] the Activity (Raji [1]) was 0%, the viability at 48 h, 0.32 nmol [2] was > 80% and the Activity (Raji [3]) was 93.8%. For the same molecule, the viability at 48 h, 3.2 nmol [4] was > 80%, the viability at 48 h, 16 nmol [5] was > 80% and the viability at 48 h, 32 nmol [6] was 70%. For the same molecule, the IC50 [7] was 349 molar ratio, the Activity (Raji [8]) was 33.3% and the Activity (Raji [9]) was 72.1%.
In the case of CCC(C)C(=O)c1c(O)c2c(c3c(-c4ccccc4)cc(=O)oc13)OC(C(C)(C)O)C2 (stereo not given) [BRASIMARIN B], the Activity (Raji [1]) is reported as 0%, the viability at 48 h, 0.32 nmol [2] is reported as > 80% and the Activity (Raji [3]) is reported as 92.5%. For the same molecule, the viability at 48 h, 3.2 nmol [4] was > 80%, the viability at 48 h, 16 nmol [5] was > 80% and the viability at 48 h, 32 nmol [6] was 70%. For the same molecule, the IC50 [7] was 342 molar ratio, the Activity (Raji [8]) was 32.6% and the Activity (Raji [9]) was 71.6%.
With CC(C)=CCc1c2c(c3oc(=O)cc(-c4ccccc4)c3c1O)C(=O)[C@H](C)[C@@H](C)O2 [BRASIMARIN C] the Activity (Raji [1]) was 0%, the viability at 48 h, 0.32 nmol [2] was > 80% and the Activity (Raji [3]) was 93.8%. The viability at 48 h, 3.2 nmol [4] was > 80%, the viability at 48 h, 16 nmol [5] was > 80% and the viability at 48 h, 32 nmol [6] was 70%. The IC50 [7] was 348 molar ratio, the Activity (Raji [8]) was 33.3% and the Activity (Raji [9]) was 70.2%.
For CCCc1cc(=O)oc2c3c(c4c(c12)OC(C)(C)C=C4)O[C@H](C)[C@@H](C)[C@@H]3O [CALANOLIDE A], the Activity (Raji [1]) was 0%, the viability at 48 h, 0.32 nmol [2] was > 80% and the Activity (Raji [3]) was 92.5%. The viability at 48 h, 3.2 nmol [4] was > 80%, the viability at 48 h, 16 nmol [5] was > 80% and the viability at 48 h, 32 nmol [6] was 60%. The IC50 [7] was 290 molar ratio, the Activity (Raji [8]) was 27.7% and the Activity (Raji [9]) was 66.6%.
With CCCc1cc(=O)oc2c3c(c4c(c12)OC(C)(C)C=C4)O[C@H](C)[C@H](C)[C@@H]3O [CALANOLIDE C] the Activity (Raji [1]) was 0%, the viability at 48 h, 0.32 nmol [2] was > 80% and the Activity (Raji [3]) was 94.3%. The viability at 48 h, 3.2 nmol [4] was > 80%, the viability at 48 h, 16 nmol [5] was > 80% and the viability at 48 h, 32 nmol [6] was 70%. The IC50 [7] was 351 molar ratio, the Activity (Raji [8]) was 35.1% and the Activity (Raji [9]) was 74%.
For CC1(C)C=Cc2c(O)c(C(=O)c3ccccc3)c3oc(=O)cc(-c4ccccc4)c3c2O1 [CALANONE], the Activity (Raji [1]) was 0%, the viability at 48 h, 0.32 nmol [2] was > 80% and the Activity (Raji [3]) was 93.3%. The viability at 48 h, 3.2 nmol [4] was > 80%, the viability at 48 h, 16 nmol [5] was > 80% and the viability at 48 h, 32 nmol [6] was 70%. It also gave an IC50 [7] of 347 molar ratio, an Activity (Raji [8]) of 32.3% and an Activity (Raji [9]) of 73.1%.
